Screening data from PubChem BioAssay.
This is one part of a sample in which hits are shown more often than they occur.
L major viab: Leishmania major promastigote growth inhibition, primary screen; Leishmania major promastigotes, resazurin fluorescence viability; inhibition, % at 10 µM; 200,000 compounds, 9% hits; in the data active = inhibition above about 50%;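 note: promastigotes grown with compound for 44 hours at 28 °C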
UPR XBP1 act: activators of adaptive XBP1 UPR arm, primary screen, cell-based, CHO-XBP1 luciferase reporter, luminescence, uHTS; activation, % at 20 µM; 330,000 compounds, 0.33% hits; IRE1-XBP1 UPR activation; percent of tunicamycin response, DMSO as zero;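 active = versus positive control, 20 µM dose yields 30% or more activation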
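Test system: CHO-XBP1 luciferase reporter cells | Buffer or medium: Serum-containing F12 medium, 10% FBS | Schedule: 6 h compound exposure at 37 °C, 5% CO2 | Detection: Steady-Glo luciferase glow luminescence, 10 min after reagent addition | Read-out basis: Activation, % of tunicamycin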
UPR CHOP act: activators of apoptotic CHOP UPR arm, primary screen, cell-based, CHO-CHOP luciferase reporter, luminescence, uHTS. UPR activation; percent of tunicamycin response over DMSO baseline. activation, % at 10 µM. 330,000 compounds, 0.34% hits. AID 449763, 2010;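 active = at 10 µM dose, activation of 40% or more, normalized to positive control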
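System: CHO-CHOP luciferase reporter cell line; amount: 500 cells/well; buffer or medium: F12 medium containing 10% fetal bovine serum; incubation: 6 h compound exposure at 37 °C after overnight seeding; measured by: luciferase luminescence after 10 min with Steady-Glo reagent; evaluation: % reporter activation, DMSO baseline versus tunicamycin full activation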
Dynein transport: inhibitors of GR-EGFP nuclear translocation, primary screen, dynein cargo transport inhibitor project, imaging, high-content, 3617.4 mouse cells. z-score, hits read low. test concentration mostly 20 µM; stimulated with dexamethasone, 1 µM; hits give low values. 220,000 compounds, 0.47% hits;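 active = plate z-score of nuclear minus cytoplasmic receptor signal below a set negative limit, without overly bright fluorescence or cell loss, cut at about -3.5 in these data, passing the limit was not always enough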;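 note: z-score of nuclear minus cytoplasmic ring GR-EGFP intensity difference per well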
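Buffer or medium – tet-free medium with charcoal-stripped serum · Signal – automated 10x imaging of fixed Hoechst-stained cells · Also added – dexamethasone agonist, 1.0 µM final, for 30 min · Incubation – induction 48 h, compound 1 h, agonist 30 min · Read-out – GR-EGFP nuclear translocation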
CHOP inhibitor: inhibitors of CHOP promoter induction, primary screen, cell-based, unfolded protein response, luciferase reporter. CHO-K1 CHOP-promoter luciferase, tunicamycin-induced, 15-18 h. inhibition, % at 10 µM. 220,000 compounds, 3.8% hits. AID 2732, 2010;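 active = compounds that reduced the stress-induced luciferase reporter signal by more than about 70% of percent inhibition, limit read from the data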
T cruzi inh: inhibitors of intracellular T. cruzi growth, primary screen, luminescence, NIH3T3 host cells | T. cruzi beta-gal in NIH3T3, 90 h | inhibition, % (concentration not given with the values) | 300,000 compounds, 1.4% hits;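 active = mean inhibition across valid replicates above about 55%, limit read from the data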;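 note: signal also drops with host cell toxicity which is not excluded here; higher percent means less beta-gal luminescence so fewer parasites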
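System: Mouse NIH/3T3 fibroblasts infected with β-gal-expressing T. cruzi Tulahuen C4 | Quantity: NIH/3T3 cells, 5,000 per well | Reagent: 5000 reporter trypomastigotes per well | Dosing: Compound pinned at 50 nL/well, DMSO | Schedule: 3 h host attachment, then at least 90 h co-culture | Detection: GalScreen luminescence, 60 min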
Large screens that a line does not name were inactive.

CCCCN1CC(=O)N2[C@H]3c4ccccc4OC[C@@H]3[C@H](c3ccccc3)[C@]2(C)C1=O	none (no result: L major viab, Dynein transport, CHOP inhibitor, T cruzi inh)
O=C(CCl)N=c1sccn1Cc1ccc(Cl)cc1Cl	L major viab 86, UPR CHOP act 42, T cruzi inh 99
O=C(NCc1n[nH]c(=S)n1-c1ccc(F)cc1)c1ccc(S(=O)(=O)N2CCOCC2)cc1	CHOP inhibitor 82
CC(C)NCC(O)(c1ccc(Cl)cc1)c1ccc(Cl)cc1	none
Cc1c(C=O)c2ccccn2c1C(=O)c1ccccc1	CHOP inhibitor 72
O=C(NCCOc1ccc(F)cc1)C1CCC(=O)N(CCc2ccccn2)C1 (configuration not stated)	none (no result: L major viab, Dynein transport, CHOP inhibitor)
c1ccc(Oc2cc(-c3ccccc3)nc(-c3ccccc3)n2)cc1	none
Cc1cc(C)n(-c2nc3ccccc3nc2Nc2ccc3c(c2)OCO3)n1	none
O=C(c1ccco1)N1CCN(C(=O)c2cn(-c3ccccc3)nc2-c2ccc(F)cc2)CC1	none (no result: L major viab, Dynein transport, CHOP inhibitor, T cruzi inh)
O=C(Cc1ccc(Cl)cc1)NNS(=O)(=O)c1ccc([N+](=O)[O-])cc1	L major viab 68
COC(=O)CN1C(=S)N(c2ccc(OC)cc2)C(=O)/C1=C/c1ccc(OC)cc1	L major viab 54
O=C(NCc1ccccc1C(F)(F)F)C1CCC(=O)N(CCCc2ccccc2)C1 (configuration not stated)	none (no result: L major viab, Dynein transport, CHOP inhibitor)
Cc1ccc(S(=O)(=O)NCCC(=O)Nc2ccc(Cl)c(Cl)c2)cc1	CHOP inhibitor 83
CCOC(=O)C1CCN(C(=O)c2c(C)oc3c2C(=O)c2ccccc2C3=O)CC1	L major viab 100
CC1CC(NS(=O)(=O)c2cccs2)CC(C)(C)C1 (configuration not stated)	none
COc1ccc2c(c1)[nH]c1c(N3CCSCC3)ncnc12	none (no result: L major viab)
O=C(/C=C/c1ccccc1)N1CCN(CC(O)COc2ccccc2)CC1 (configuration not stated)	L major viab 78.5
CCCn1c(SCC(=O)N2CCc3ccccc32)n[nH]c1=O	none (no result: L major viab, Dynein transport, CHOP inhibitor, T cruzi inh)
Cc1oc(-c2ccc(Cl)cc2)nc1CS(=O)CC(=O)NC1CCCCC1 (configuration not stated)	none (no result: L major viab, Dynein transport, CHOP inhibitor)
COc1ccc(CCN(C)C(=O)CN2C(=O)NC3(CCCCC3C)C2=O)cc1OC (configuration not stated)	none (no result: L major viab, Dynein transport, CHOP inhibitor)
O=S(=O)(c1ccc(OCC(O)CN2CCCCC2)cc1)N1CCOCC1 (configuration not stated)	none
O=C1C2CCCN2C(=O)N1CCN1CCN(c2ccccc2)CC1 (configuration not stated)	L major viab 61
CCCN(CCC)CCCNC(=S)Nc1ccc2nc(N3CCCC3)cc(C)c2c1	L major viab 87.2, T cruzi inh 59.4
CCCCC(=O)N1C/C=C\C(c2ccc(OC)cc2)N(Cc2ccc(F)cc2)C(=O)[C@H]1Cc1ccccc1 (some centres not stated)	T cruzi inh 63.5 (no result: L major viab)
CCC(C(=O)OCCOCCN(CC)CC)c1ccccc1 (configuration not stated)	none (no result: L major viab)
Cc1ccc(C)c(N2CCN(C(=S)Nc3ccc4nc(N5CCN(C)CC5)cc(C)c4c3)CC2)c1	CHOP inhibitor 77
CCOc1ccccc1NC(=O)CC(O)(C(F)(F)F)C(F)(F)F	none
Cc1[nH]c2c(ccc3cccnc32)c1C	none (no result: L major viab)
CSc1ccc(/C=C/c2ccc3cccc(O)c3n2)cc1	L major viab 89
O=C(Nc1ccncc1)Nc1cc(Cl)ccc1Cl	T cruzi inh 57 (no result: L major viab, Dynein transport, CHOP inhibitor)
N#CC(CC(=O)c1ccc(F)cc1)c1ccc2c(c1)OCO2 (configuration not stated)	none (no result: L major viab, Dynein transport, CHOP inhibitor)
[O-][n+]1onc2c1CCc1c-2nn(-c2ccccc2Cl)[n+]1[O-]	CHOP inhibitor 96
Clc1ccc(COc2cccc(CNCc3ccncc3)c2)cc1	L major viab 94, T cruzi inh 70
Cc1cc(Cl)c(OCCOCCN2CCCCC2)c(Br)c1	L major viab 97
Cc1cc(C)nc(Nc2n[nH]c(COc3ccc(Cl)cc3)n2)n1	CHOP inhibitor 93
CC(=O)Nc1ccc(Nc2ncnc3c2cnn3-c2cccc(C)c2)cc1	L major viab 75
Cc1ccc(CNC(=O)CCC2CCCN(Cc3cccc4c3OCO4)C2)o1 (configuration not stated)	none (no result: L major viab)
COc1ccc(S(=O)(=O)N(Cc2ccccc2)c2ccccc2C(=O)Nc2ccccc2C(=O)NCc2ccco2)cc1	L major viab 66
CCn1c(=NC(=O)c2ccc(S(=O)(=O)N(C)C)cc2)sc2cccc(OC)c21	L major viab 70, T cruzi inh inconclusive
Cc1c(C=O)c2ccccn2c1C(=O)c1ccc(F)cc1	none (no result: L major viab, Dynein transport, CHOP inhibitor)
COc1ccc([N+](=O)[O-])cc1N(CC(=O)Nc1ccccc1C(=O)NC(C)C)S(C)(=O)=O	none
COC(=O)[C@]1(C)N[C@H](CN(C)C(=O)c2ccccc2)[C@@H]2C(=O)N(C)C(=O)[C@@H]21	none (no result: L major viab, Dynein transport, CHOP inhibitor, T cruzi inh)
NS(=O)(=O)c1ccc(NC(=O)/C=C/c2ccccc2[N+](=O)[O-])cc1	L major viab 69
COc1ccc(-c2noc(CN3CCCC(OCc4ccccn4)C3)n2)cc1 (configuration not stated)	none (no result: L major viab)
CCCNC(=O)c1ccccc1NC(=O)Cc1ccc(OC)c(S(=O)(=O)N2CCOCC2)c1	none (no result: L major viab, Dynein transport, CHOP inhibitor)
CC1CCN(CCOCCOc2ccccc2-c2ccccc2)CC1	L major viab 82.7
Cc1cc(C)c2nc(-c3ccncc3)cc(C(=O)N3CCN(Cc4ccccc4Cl)CC3)c2c1	T cruzi inh 61.1 (no result: L major viab, Dynein transport, CHOP inhibitor)
CCOC(=O)C1=CN(Cc2ccco2)S(=O)(=O)NC1c1ccc(F)c(Cl)c1 (configuration not stated)	none (no result: L major viab, Dynein transport, CHOP inhibitor, T cruzi inh)
COc1ccc2oc(=Nc3ccccc3)c(-c3nc4ccccc4[nH]3)cc2c1	CHOP inhibitor 85.6
C[C@H](NC(=O)c1ncn(Cc2ccccc2)c1C(=O)N[C@@H](C)c1ccccc1)c1ccccc1	none (no result: L major viab, Dynein transport, CHOP inhibitor, T cruzi inh)
CC1CC(C)(C)NC(=S)N1CCCC(=O)Nc1ccccc1F (configuration not stated)	none
CNc1c(NS(=O)(=O)c2ccc(C3CCCCC3)cc2)c(=O)oc2ccccc12	none (no result: L major viab, Dynein transport, CHOP inhibitor)
Cc1cc(C)c(NC(=O)CN2C(=O)NC3(CCCCC3)C2=O)c(Cl)c1	CHOP inhibitor 71
Cc1ccc(N2CC(C(=O)Nc3ccc4c(c3)OCO4)CC2=O)cc1C (configuration not stated)	none (no result: L major viab, Dynein transport, CHOP inhibitor)
O=C(Nc1ccc(OC(F)(F)F)cc1)Nc1cccc([N+](=O)[O-])c1	L major viab 100, CHOP inhibitor 106
Cc1cc(NC(=O)CCc2ccccc2)c([N+](=O)[O-])cc1C	L major viab 50.6
O=C(c1cc(COc2ccc(F)c(F)c2)on1)N1CCN(C/C=C/c2ccccc2)CC1	none (no result: L major viab, Dynein transport, CHOP inhibitor)
